Measured values of several laboratories.
Lines come from different studies, so protocols differ.
Route: oral

Compound | test system | setting | concentration
COc1ccc2c(=O)n(C)c(-c3ccccc3)nc2c1 | male Sprague-Dawley rat, lung | 30 mg/kg, 30 min | 2.5 ng/mL
COc1nc(-c2cc(C)c(N[C@@H](C)c3cc(F)cc(F)c3)nn2)ccc1-n1cnc(C)c1 | male Sprague-Dawley rat, CSF | 5 mg/kg, 4 h, multiple doses, once daily | 15.3 ng/mL
CCOC(=O)[C@@]12C[C@@H]1[C@@H](n1ccc3c(NC)nc(C#Cc4ccc(Cl)s4)nc31)[C@H](O)[C@@H]2O | male Sprague-Dawley rat, plasma | 1 mg/kg, 1 h | 9.55 ng/mL
CN(C(=O)n1cnc(-c2ccc[n+]([O-])c2)c1)C1CCCCC1 | Wistar rat, plasma | 10 mg/kg, 8 h | 278 ng/mL
Cc1noc(C)c1Cn1cc(N2C(=O)CN(Cc3cccc(O)c3)C2=O)cn1 | male Sprague-Dawley rat, plasma | 10 mg/kg, 1 h | 8.29 ng/mL
CCc1cc(-c2noc(-c3cc(OC)nc(C4CCCC4)c3)n2)cc(C)c1OC[C@@H](O)CO | Wistar rat, plasma | 3 mg/kg, 3 h, single dose | 235 ng/mL
COc1cccc(-c2n[nH]c(SCc3ccccn3)n2)c1OC | male Sprague-Dawley rat, plasma | 10 mg/kg, 1 h, single dose | 10400 ng/mL
Cc1ccc(-c2cc(C(F)(F)F)nn2-c2ccc(S(N)(=O)=O)cc2)cc1 | male Sprague-Dawley rat, blood | 20 mg/kg, 8 h | 11.1 µM
Cc1noc(C)c1Cn1cc(N2C(=O)N(Cc3cccc(O)c3)C(C)(C)C2=O)cn1 | male Sprague-Dawley rat, plasma | 100 mg/kg, 2 h, single dose | 3.8 ng/mL
